Experimental data published in ChEMBL document CHEMBL4196168 (J Med Chem, 2018).
pKd: −log10 of the molar value. Calls of active or inactive are those of the source. The calls are words filed in the database; no cut-off is given here.

Experiments:
Albumin [1] = biological target: T1, Albumin (Homo sapiens, UniProt P02768); test: Binding affinity to human serum albumin assessed as compound level bound to protein at 30 uM measured 124 hrs after dialysis; assay type: ADME; settings: isolated protein, 24 h, in the assay text read “24 hrs” for “124 hrs”
T1 sequence (P02768 whole entry): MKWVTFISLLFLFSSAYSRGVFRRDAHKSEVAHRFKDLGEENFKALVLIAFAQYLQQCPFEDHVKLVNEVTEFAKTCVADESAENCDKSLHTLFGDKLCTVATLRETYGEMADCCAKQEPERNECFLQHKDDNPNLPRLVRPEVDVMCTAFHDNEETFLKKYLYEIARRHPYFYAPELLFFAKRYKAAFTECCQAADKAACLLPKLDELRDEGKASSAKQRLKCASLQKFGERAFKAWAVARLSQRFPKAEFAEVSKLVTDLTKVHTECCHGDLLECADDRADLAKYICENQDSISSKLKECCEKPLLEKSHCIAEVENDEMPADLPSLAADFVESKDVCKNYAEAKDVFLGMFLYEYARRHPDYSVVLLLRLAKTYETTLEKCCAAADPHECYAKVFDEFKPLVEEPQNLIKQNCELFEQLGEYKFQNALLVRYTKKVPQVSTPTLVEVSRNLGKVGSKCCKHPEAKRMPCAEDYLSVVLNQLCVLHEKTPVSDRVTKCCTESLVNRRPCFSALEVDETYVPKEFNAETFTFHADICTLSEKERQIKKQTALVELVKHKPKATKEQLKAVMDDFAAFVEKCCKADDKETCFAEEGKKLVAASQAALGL
How it was run: (§1)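 Compound (30 μM) preincubated 1 hr at 37 °C with purified human serum albumin (600 μM) in 10 mM sodium phosphate, 100 mM KCl, 1 mM EDTA, pH 7.6; gel filtration, then dialysis against buffer 24 hr at room temperature; albumin-bound compound quantified by HPLC at time zero and after dialysis; mean ± SD, n = 3.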

[2] = biological target: Transthyretin (Homo sapiens) (UniProt P02766); test: Binding affinity to transthyretin in human serum assessed as protein stabilization at 2:1 compound to TTR ratio after 72 hrs by Western blot
[3] = biological target: Transthyretin (Homo sapiens) (UniProt P02766); settings: 10 uM
[4] = biological target: Transthyretin (Homo sapiens) (UniProt P02766); settings: 10 uM; remark: listed apart in the source
[5] = biological target: Transthyretin (Homo sapiens) (UniProt P02766); test: Binding affinity to transthyretin (unknown origin) in human serum assessed as protein occupancy at 200 uM by fluorescent probe exclusion assay
[6] = biological target: Transthyretin (Homo sapiens) (UniProt P02766); test: Binding affinity to transthyretin in human serum assessed as protein occupancy at 2:1 compound to TTR ratio by fluorescent probe exclusion assay
[7] = biological target: Transthyretin (Homo sapiens) (UniProt P02766); settings: 10 uM; remark: listed apart in the source
[8] = biological target: Transthyretin (Homo sapiens) (UniProt P02766); settings: 10 uM; remark: listed apart in the source
[9] = biological target: T2, Transthyretin (Canis lupus familiaris) (UniProt A0A8I3NFK0); test: Binding affinity to transthyretin in dog serum assessed as protein stabilization at 10 uM by Western blot
How it was run: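 Pooled dog serum with compound (10 μM) or DMSO acidified in acetate buffer pH 4.0 for 0 and 72 h, glutaraldehyde crosslinked, SDS-PAGE, immunoblotted with anti-TTR antiserum (1:2,000); tetramer band intensity expressed relative to DMSO control at 0 hr; mean ± SD, n = 3.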

[10] = biological target: Transthyretin (Homo sapiens) (UniProt P02766); test: Binding affinity to transthyretin (unknown origin) in pH 7.4 PBS buffer assessed as protein occupancy at 1:1 compound to TTR ratio by fluorescent probe exclusion assay
[11] = Cmax in human at 80 mg qd; assay type: ADME, organism-based; set-up: dose 80 mg; settings: in vivo
[12] = biological target: Transthyretin (Homo sapiens) (UniProt P02766); settings: 10 uM; remark: listed apart in the source
[13] = biological target: Transthyretin (Homo sapiens) (UniProt P02766); test: Binding affinity to transthyretin (unknown origin) assessed as free enthalpy changes by ITC method
[14] = biological target: Transthyretin (Homo sapiens) (UniProt P02766); test: Binding affinity to transthyretin (unknown origin) assessed as free TdeltaS changes by ITC method
Albumin [15] = biological target: T1, Albumin; test: Binding affinity to human serum albumin; assay type: ADME
[16] = biological target: T2, Transthyretin (Canis lupus familiaris); test: Binding affinity to transthyretin in dog serum assessed as protein occupancy at 10 uM by fluorescent probe exclusion assay
How it was run: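 Pooled commercial beagle dog serum (TTR 4.6 μM) with compound (10 μM, from DMSO stock) and FPE probe (final 3.6 μM); fluorescence ex 328/em 384 nm read for 6 hr at rt; % occupancy at 3 hr versus probe-alone DMSO control; mean ± SD, n = 4.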

Albumin [17] = biological target: T1, Albumin; test: Binding affinity to human serum albumin assessed as compound level bound to protein at 30 uM measured immediately after gel filtration; assay type: ADME; settings: isolated protein; how it was run: as §1
Canis familiaris [18] = test: In-vivo binding affinity to transthyretin in beagle dog serum assessed as protein occupancy 20 mg/kg/day […] dosed as single administration via oral gavage; assay type: functional, organism-based; settings: Canis lupus familiaris
How it was run: (§2)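 Beagle dogs (2M/2F per group) received one oral gavage dose of 5 or 20 mg/kg in 0.5% methylcellulose; serum collected pre-dose and at 2, 4, 6, 8, 12, 24 hr; compound level by LCMS and TTR occupancy by FPE assay in serum (probe plus DMSO added).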

Canis familiaris [19] = test: In-vivo binding affinity to transthyretin in beagle dog serum assessed as protein occupancy measured on day 7 at 50 to 200 mg/kg/day dosed daily via oral gavage for 7 days by fluorescent probe exclusion assay; assay type: functional, Canis lupus familiaris
How it was run: (§3)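 Male and female beagle dogs gavaged daily 7 days with vehicle (6M/6F) or compound in 0.5% methylcellulose at 50 (2M/2F), 100 (2M/2F) or 200 mg/kg (6M/6F); jugular serum taken pre-dose day 1, pre-dose day 7 and 1 hr post-dose day 7; TTR occupancy by serum FPE assay, read at 3 hr.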

Canis familiaris [20] = test: In-vivo binding affinity to transthyretin in beagle dog serum assessed as protein occupancy at 50 to 200 mg/kg/day dosed daily via oral gavage for 7 days by fluorescent probe exclusion assay; assay type: functional, organism-based; settings: Canis lupus familiaris; how it was run: as §3
Albumin [21] = biological target: T1, Albumin; test: Binding affinity to human serum albumin by ITC method; assay type: ADME
Canis familiaris [22] = test: In-vivo binding affinity to transthyretin in beagle dog serum assessed as protein occupancy 5 mg/kg/day […] dosed as single administration via oral gavage; assay type: functional, organism-based; settings: Canis lupus familiaris; how it was run: as §2
Canis familiaris [23] = test: In-vivo binding affinity to transthyretin in beagle dog serum assessed as protein occupancy measured at 1 hr post dose on day 7 at 50 to 200 mg/kg/day dosed daily via oral gavage for 7 days by fluorescent probe exclusion assay; assay type: functional, Canis lupus familiaris; how it was run: as §3
[24] = biological target: Transthyretin (Homo sapiens) (UniProt P02766); test: Binding affinity to transthyretin (unknown origin) assessed as free energy changes by ITC method
[25] = biological target: Transthyretin (Homo sapiens) (UniProt P02766); settings: 20 uM
[26] = Cmax in human at 250 mg bid; assay type: ADME, organism-based; set-up: dose 250 mg; settings: in vivo

| Compound | Activity [2] | Occ [6] | Occ [10] | deltaH [13] | TdeltaS [14] | deltaG [24] | further results |
| --- | --- | --- | --- | --- | --- | --- | --- |
| O=C(O)c1ccc2nc(-c3cc(Cl)cc(Cl)c3)oc2c1 | 41.5% | 49% | 49.9% | -5 kcal/mol | 6.39 kcal/mol |  | PB (Albumin [1]): 18.8 µM; Occ [3]: Active; Occ [4]: Active; Occ [5]: 65%; Occ [7]: 68.2%; Occ [8]: 41.5%; Activity [9]: Active; Cmax [11]: 20 µM; Occ [12]: Active; pKd (Albumin [15]): 5.60; Activity [16]: Active; PB (Albumin [17]): 24.1 µM |
| Cc1n[nH]c(C)c1CCCOc1cc(C(=O)O)ccc1F [ACORAMIDIS] |  |  |  |  |  |  | Activity (Canis familiaris [18]): Active; Occ (Canis familiaris [19]): 81 - 94%; PB (Albumin [1]): 7.8 µM; Activity (Canis familiaris [20]): Dose-dependent effect; pKd (Albumin [21]): 5.10; Activity (Canis familiaris [22]): Active; Occ (Canis familiaris [23]): >97%; Activity [9]: Active; Activity [16]: Active; PB (Albumin [17]): 18.3 µM |
| Cc1nn(C)c(C)c1CCCOc1cc(C(=O)O)ccc1F | 32.1% | 43% | 29.7% | -4.73 kcal/mol | 4.27 kcal/mol | -9 kcal/mol |  |
| O=C(O)c1cc(-c2ccc(F)cc2F)ccc1O [DIFLUNISAL] |  |  | 28.7% | -8.38 kcal/mol | 0.34 kcal/mol |  | Occ [25]: 65%; Cmax [26]: 200 µM |
| COC(=O)c1ccc(F)c(OCCCc2c(C)n[nH]c2C)c1 | 70.4% | 63.2% | 38.5% | -6.49 kcal/mol | 2.5 kcal/mol | -8.99 kcal/mol |  |
| CCc1n[nH]c(CC)c1CCCOc1cc(C(=O)O)ccc1F | 23.2% | 20.8% | 17.2% | -2.1 kcal/mol | 6 kcal/mol | -8.1 kcal/mol |  |
| Cc1n[nH]c(C)c1CCCOc1cc(C(=O)O)ccc1I | 86.7% | 75.9% | 58.3% | -9.82 kcal/mol | -0.21 kcal/mol | -9.61 kcal/mol |  |
